NR2E3 ag-1 = inhibitors of NR2E3-RetCOR corepressor binding, primary screen, NR2E3 agonist project, biochemical, TR-FRET, GST-NR2E3, biotin-RetCOR. Photoreceptor-specific nuclear receptor (Homo sapiens), Q9Y5X4. 1536-well. inhibition of corepressor binding, % at 4.78 µM. 0.12% of 320,000 active;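 active = percent inhibition above the cutoff of mean plus 3 SD of all tested compounds, set per screening campaign, cut at about 20% in these data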;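 also: 0% = DMSO wells and 100% = biotin wells as full block of FRET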
Target sequence (Q9Y5X4 whole entry, looked up): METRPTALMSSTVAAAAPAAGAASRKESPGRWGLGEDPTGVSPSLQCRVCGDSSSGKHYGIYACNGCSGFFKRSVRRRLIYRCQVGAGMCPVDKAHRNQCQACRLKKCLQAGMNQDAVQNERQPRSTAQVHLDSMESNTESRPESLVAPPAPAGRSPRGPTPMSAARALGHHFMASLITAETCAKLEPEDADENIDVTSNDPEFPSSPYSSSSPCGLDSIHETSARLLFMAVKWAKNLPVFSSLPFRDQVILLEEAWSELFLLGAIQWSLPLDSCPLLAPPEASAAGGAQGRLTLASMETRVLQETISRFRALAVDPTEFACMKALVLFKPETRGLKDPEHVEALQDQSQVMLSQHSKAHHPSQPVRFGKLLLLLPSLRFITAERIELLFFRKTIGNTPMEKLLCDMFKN
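System: GST-tagged NR2E3 plus biotinylated RetCOR corepressor; Amount: 1.35 nM GST-tagged NR2E3 final; Dosing: single nominal compound dose of 4.8 µM; Schedule: 5 h incubation at 4 °C; Technique: TR-FRET with europium anti-GST and streptavidin-D2, 340 nm excitation; Controls: biotin wells as high control, 0.6% DMSO wells as low control.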
GASC-1 inh = inhibitors of GASC-1 histone demethylase, primary screen, biochemical, fluorescence, DELFIA europium | GST-JMJD2C(1-420) H3K9me3 demethylation | 0.069% of 330,000 active | inhibition, % at 2.35 µM | AID 2099, 2009;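 active = more than half of a compound's replicate wells show inhibition beyond 50%, single wells judged on their own value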;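 also: signal counts dimethyl H3K9 product captured on neutravidin plate; 0% = median of DMSO wells and 100% = 0.3 times that DMSO median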
Jurkat NFkB inh = inhibitors of induced NF-kB luciferase reporter, primary screen, TCR NF-kB activation inhibitor project, cell-based, luminescence, uHTS; Jurkat, PMA/ionomycin-induced NF-kB luciferase reporter; 0.53% of 330,000 active; AID 435003, 2010; inhibition, % at 4 µM; in the data active = inhibition above about 50%
697 NFkB inh = inhibitors of PMA/ionomycin-induced NF-kB reporter, 697 cells, primary screen, B-cell NF-kB inhibitor project, cell-based, luminescence, uHTS | AID 435022, 2010 | 0.33% of 330,000 active | inhibition, % at 4 µM | 697 B-cell NF-kB luciferase reporter, 16 h; in the data active = inhibition above about 35%
NR2E3 ag-2 = NR2E3 agonists in two-hybrid cells, primary screen, cell-based, luminescence, CHO-S, Gal4-NCOR/VP16-NR2E3 | Photoreceptor-specific nuclear receptor (Homo sapiens), Q9Y5X4 | luciferase | inhibition of corepressor binding, % at 3.98 µM | 0.35% of 360,000 active | AID 602229, 2012;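 active = inhibition above the mean of all tested compounds plus 3 SD, cut at about 70% in these data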;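 also: 0% = DMSO with NR2E3 transfected cells and 100% = cells lacking NR2E3 construct; higher means lower luciferase signal from less NR2E3 corepressor binding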
GalR3 antag = GalR3 antagonists in HEK293 cells, primary screen, cell-based, fluorescence readout. 0.44% of 360,000 active. HEK293 GalR3-CNG cAMP membrane potential fluorescence; galR3 body fused to GalR1 C-terminus. Galanin receptor type 3 (Homo sapiens), O60755. AID 651719, 2012. inhibition, % at 3 µM;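 active = inhibition above the screen-wide average plus 3 SD, cut at about 13% in these data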;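 also: forskolin and galanin both at EC90 stimulate the cells; cAMP rise reported by CNG channel membrane potential dye signal; 0% = forskolin plus galanin with DMSO and 100% = forskolin alone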
Target sequence (O60755 1-299 limits assumed): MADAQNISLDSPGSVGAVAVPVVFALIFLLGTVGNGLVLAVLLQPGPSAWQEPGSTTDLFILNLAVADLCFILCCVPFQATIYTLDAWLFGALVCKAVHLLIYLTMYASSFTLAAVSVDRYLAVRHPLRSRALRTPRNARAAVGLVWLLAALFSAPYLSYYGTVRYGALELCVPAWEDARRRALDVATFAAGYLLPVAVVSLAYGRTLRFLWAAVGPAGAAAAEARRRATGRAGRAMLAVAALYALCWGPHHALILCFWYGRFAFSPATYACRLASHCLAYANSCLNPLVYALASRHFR
Jurkat NFkB conf = PMA/ionomycin-induced NF-kB reporter inhibitors, Jurkat retest, confirmation, T-cell NF-kB inhibitor project, cell-based, luminescence, single concentration | AID 435020, 2010 | shares compounds with Jurkat NFkB inh | inhibition, % at 4 µM | 27% of 2,700 active | Jurkat NF-kB luciferase, 16 h;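 active = inhibition reaching about 45% at 4 µM in either replicate, limit read from the data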;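 also: plate controls were PMA/ionomycin stimulated DMSO wells for no effect and unstimulated DMSO wells for full effect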
697 NFkB conf = PMA/ionomycin-induced NF-kB reporter inhibitors, 697 retest, confirmation, B-cell NF-kB inhibitor project, cell-based, luminescence, single concentration; shares compounds with 697 NFkB inh; inhibition, % at 4 µM; 697 B-cell NF-kB luciferase, 16 h; 35% of 2,000 active; in the data active = inhibition mostly above about 28%, no sharp cut-off; inactive = mostly below about 22%
NR2E3 ag confirm = NR2E3 agonist confirmation in cells, cell-based, luminescence, CHO-S two-hybrid | shares compounds with NR2E3 ag-2 | CHO-S mammalian two-hybrid NR2E3-NCOR, luciferase luminescence | inhibition, % at 3.98 µM | 51% of 2,300 active | AID 624378, 2012;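 active = average inhibition above a cutoff equal to the mean inhibition of all tested compounds plus one SD, cut at about 70% in these data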;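 also: 0% = DMSO in NR2E3 cells and 100% = DMSO in cells lacking NR2E3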
VP16 counter = GAL4-VP16 reporter modulators, confirmation, counter-screen for NR2E3 agonist project, cell-based, luminescence, CHO-S, high throughput | inhibition, % at 3.98 µM | 29% of 2,300 active | CHO-S GAL4-VP16 luciferase reporter | shares compounds with NR2E3 ag-2;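 active = mean inhibition above a cutoff equal to the average over all tested compounds plus one standard deviation, cut at about 70% in these data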;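 also: luciferase from a UAS reporter driven by GAL4-VP16 transactivation; 0% = DMSO with VP16-transfected cells and 100% = DMSO with cells lacking VP16; higher means less reporter light so more repression of VP16 activity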
* marks the source's active call; other numbers are inactive results; x = not tested or not shown. This is a sample that favours compounds with a hit; in the whole collection about 1.5% have one here.

SMILES | NR2E3 ag-1 | GASC-1 inh | Jurkat NFkB inh | 697 NFkB inh | NR2E3 ag-2 | GalR3 antag | Jurkat NFkB conf | 697 NFkB conf | others
N#Cc1ccc2nc(-c3ccc(CN4CCC(n5c(=O)[nH]c6cc(Cl)ccc65)CC4)cc3)c(-c3ccccc3)nc2c1 | x | x | x | x | x | -3.6 | x | x
C[C@]12CCC3C(C(=O)C[C@H]4C[C@@H](O)CC[C@]34C)C1CCC2=O (some centres undefined) | x | -2.7 | -1.5 | 21.3 | 0.6 | -4.5 | x | x
CC1=C(C)CN2CC(C#N)=C(N)C2C1 (centres undefined) | x | x | x | x | -18.9 | x | x | x
C=C1C(=O)O[C@@H]2C[C@@H](C)[C@@H]3C=CC(=O)[C@@]3(C)[C@@H](O)[C@H]12 | 8.1 | 12.0 | 99.4* | 101.6* | 99.5* | x | 95.4* | 104.5* | NR2E3 ag confirm=99.3*;VP16 counter=54.2
C[C@]12C[C@H](O)[C@@H](O)C[C@@H]1CC[C@@H]1[C@@H]2CC[C@]2(C)C(=O)CC[C@@H]12 | x | x | x | x | 13.7 | -1.0 | x | x
C[C@@H]1O[C@@H](O[C@H]2C[C@@H](O)[C@]3(CO)[C@H]4[C@H](O)C[C@]5(C)[C@@H](C6COC(=O)C6)CC[C@]5(O)[C@@H]4CC[C@]3(O)C2)[C@H](O)[C@H](O)[C@H]1O (some centres undefined) | 4.8 | 13.2 | 95.8* | -402.8 | 21.0 | 21.5* | 71.6* | -496.4
Cc1cccn2c(=O)c3cc(C(=O)N4CCC5(CC4)OCCO5)n(C)c3nc12 | 1.8 | 27.2 | 53.1* | -26.0 | -70.2 | -6.3 | 29.7 | x
O=C(CCN1CC1)OCCOC(=O)CCN1CC1 | x | x | x | x | -1.9 | -4.0 | x | x
CC(=O)OC[C@]12CCC(C)=C[C@H]1O[C@@H]1[C@H](O)[C@@H](OC(C)=O)[C@@]2(C)[C@]12CO2 | -0.7 | x | 96.7* | 98.2* | 102.2* | -0.2 | 99.2* | 93.8* | NR2E3 ag confirm=99.9*;VP16 counter=99.2*
CC(=O)OC(C)(C)/C=C/C(=O)C(C)(O)C1[C@H](O)C[C@@]2(C)C3CC=C4C(CC[C@@H](O)C4(C)C)[C@]3(CO)C(=O)C[C@]12C (some centres undefined) | -2.6 | -0.9 | 81.3* | -11.2 | 45.0 | -6.8 | 24.6 | x
C[C@H]1CCC/C=C/[C@@H]2C[C@H](O)C[C@H]2[C@H](O)/C=C/C(=O)O1 | 4.6 | 20.9 | 97.8* | 65.7* | 95.2* | 0.0 | -15.1 | 80.8* | NR2E3 ag confirm=98.8*;VP16 counter=64.5
COC(=O)C1=C(c2ccc(OC(F)(F)F)cc2)C[C@@H]2CC[C@H]1N2C(=O)NC1CCCCC1 | 1.6 | 1.7 | 11.9 | 7.8 | 45.8 | -8.5 | x | x
CC(=O)C1CCC2(O)C3CCC4=CC(=O)CCC4(C)C3CCC12C (centres undefined) | x | x | x | x | -33.9 | -4.9 | x | x
C[C@H]1CCCC(=O)CCC/C=C/c2cc(O)cc(O)c2C(=O)O1 | 0.7 | 16.3 | 5.6 | 0.7 | 23.6 | 1.1 | x | x
CC1=C(N2CC2)C(=O)C(CO)=C(N2CC2)C1=O | x | x | x | x | 58.9 | -5.5 | x | x | NR2E3 ag confirm=99.4*;VP16 counter=96.4*
CCCCn1c(O)c(C(CC)=NC(C)c2ccccc2)c(=O)[nH]c1=O (centres undefined) | 0.1 | 12.7 | 6.2 | 17.3 | -10.1 | -5.7 | x | x
C=CCn1c(O)c(C(CC)=NC(C)c2ccccc2)c(=O)[nH]c1=O (centres undefined) | -0.1 | 15.4 | -7.8 | 60.6* | -11.1 | -2.8 | x | 38.9*
C[C@@H]1O[C@@H](O[C@@H]2C=C3CC[C@@H]4C(CC[C@]5(C)[C@@H](c6ccc(=O)oc6)CC[C@]45O)[C@@]3(C)CC2)[C@H](O)[C@H](O)[C@H]1O (some centres undefined) | 5.3 | -1.1 | 100.3* | 90.3* | -6.8 | 32.5* | 94.3* | 98.9*
COC1C(C)OC(OC2CC(C)(O)Cc3cc4c(c(O)c32)C(=O)c2c(O)cc3c(c2C4=O)OC2OC3(C)C(O)C(N(C)C)C2O)C(OC)C1(C)OC (centres undefined) | x | x | x | x | -3.5 | -5.2 | x | x
Nc1ncnc2c1ccn2[C@@H]1O[C@H](CO)[C@@H](O)[C@H]1O | 2.1 | 59.8 | 86.3* | 74.6* | 99.6* | -6.3 | 85.4* | 98.2* | NR2E3 ag confirm=97.7*;VP16 counter=88.6*
O=C(NCCN1CCC2(CC1)C(=O)NCN2c1ccccc1)c1ccc(OC(F)(F)F)cc1 | x | x | x | x | x | -2.8 | x | x
Cc1cc(C)c2c(ccc3cccc[n+]32)c1 | 1.6 | -5.7 | 56.9* | -10.4 | -8.0 | -2.3 | 38.5 | x
N#Cc1ccc(NC(=S)N2Cc3ccc(Br)cc3-n3nncc3C2)cc1 | x | x | x | x | x | -7.7 | x | x
Clc1ccc([C@H]2CC3CCC2N3)cn1 (some centres undefined) | x | x | x | x | x | -1.0 | x | x
COC(=O)C(C)Oc1cc(C)cc2oc(=O)c3c(c12)CCC3 (centres undefined) | 1.1 | -4.0 | 14.5 | 36.0* | -8.0 | -5.2 | x | 55.5*

Screening data from PubChem BioAssay.
